From ChEMBL document CHEMBL1909627, “Synthesis of three novel fluorine-18 labeled analogues of L-deprenyl for positron emission tomography (PET) studies of monoamine oxidase B (MAO-B)” (J Med Chem, 2011)

What was measured:
[1] = target: T1, Amine oxidase [flavin-containing] B (Homo sapiens, UniProt P27338); experiment: Binding affinity to MAO-B in human brain hippocampus at 4 MBq after 90 mins by autoradiography; type: tissue-based; conditions: 1.5 h
T1 sequence (P27338 whole entry): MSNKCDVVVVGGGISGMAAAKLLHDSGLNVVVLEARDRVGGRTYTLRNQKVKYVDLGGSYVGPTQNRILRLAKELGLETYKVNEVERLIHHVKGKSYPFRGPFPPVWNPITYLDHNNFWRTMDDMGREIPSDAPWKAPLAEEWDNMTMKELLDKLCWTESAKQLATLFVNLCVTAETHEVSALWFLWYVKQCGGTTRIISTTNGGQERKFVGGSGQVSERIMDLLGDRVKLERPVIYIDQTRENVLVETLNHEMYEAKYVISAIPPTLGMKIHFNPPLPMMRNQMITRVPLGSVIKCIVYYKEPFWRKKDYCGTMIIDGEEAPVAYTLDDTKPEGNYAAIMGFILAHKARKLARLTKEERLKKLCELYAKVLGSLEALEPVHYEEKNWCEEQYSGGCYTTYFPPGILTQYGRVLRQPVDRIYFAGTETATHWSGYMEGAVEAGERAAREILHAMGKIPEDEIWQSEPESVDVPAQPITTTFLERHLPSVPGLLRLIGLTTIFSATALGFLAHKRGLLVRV
Outline: (§1)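 100 μm whole-hemisphere post-mortem brain sections (control subject, 11 h post-mortem, stored at −25 °C) incubated 90 min at room temperature with 4 MBq/200 mL radiotracer in 50 mM TRIS pH 7.4 (NaCl 120 mM, KCl 5 mM, CaCl2 2 mM, 0.1% albumin); washed 3 × 5 min in buffer, dipped in ice-cold water, dried, phosphorimaged.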

[2] = target: T1, Amine oxidase [flavin-containing] B; experiment: Binding affinity to MAO-B in human brain cortical gray matter at 4 MBq after 90 mins by autoradiography in presence of 10 uM MAO-B inhibitor L-deprenyl; type: tissue-based; conditions: 1.5 h; outline: as §1
[3] = target: T1, Amine oxidase [flavin-containing] B; experiment: Binding affinity to MAO-B in human brain cortical gray matter at 4 MBq after 90 mins by autoradiography in presence of 10 uM MAO-B inhibitor rasagiline; type: tissue-based; conditions: 1.5 h; outline: as §1
[4] = target: T1, Amine oxidase [flavin-containing] B; experiment: Binding affinity to MAO-B in human brain cortical gray matter at 4 MBq after 90 mins by autoradiography in presence of 10 uM MAO-A inhibitor pirlindole; type: tissue-based; conditions: 1.5 h; outline: as §1
[5] = tested on: Brain; experiment: Drug uptake in NMRI mouse brain at 0.178 MBq, iv after 2 mins post injection by gamma counting; type: ADME, organism-based; conditions: in vivo
Outline: (§2)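 NMRI mice (25.0–31.5 g), three per time point, each given 0.178 MBq tracer in 0.9% NaCl; killed by isoflurane overdose at each post-injection time; organs and blood excised and γ-counted; values decay-corrected and expressed as %ID/g.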

[6] = tested on: Brain; experiment: Drug uptake in NMRI mouse brain at 0.178 MBq, iv after 30 mins post injection by gamma counting; type: ADME, organism-based; conditions: in vivo, 0.5 h; outline: as §2
[7] = tested on: Brain; experiment: Drug uptake in NMRI mouse brain at 0.178 MBq, iv after 4 hrs by gamma counting; type: ADME, organism-based; conditions: in vivo; outline: as §2
[8] = target: T1, Amine oxidase [flavin-containing] B; experiment: Binding affinity to MAO-B in human brain Alzheimer disease slices at 4 MBq after 90 mins by autoradiography; conditions: 1.5 h
[9] = target: T1, Amine oxidase [flavin-containing] B; experiment: Binding affinity to MAO-B in human brain Alzheimer disease slices at 4 MBq after 90 mins by autoradiography in presence of 10 uM MAO-B inhibitor L-deprenyl; conditions: 1.5 h
[10] = target: T1, Amine oxidase [flavin-containing] B; experiment: Binding affinity to MAO-B in human brain Alzheimer disease slices at 4 MBq after 90 mins by autoradiography in presence of 10 uM MAO-B inhibitor rasagiline; conditions: 1.5 h
[11] = target: T1, Amine oxidase [flavin-containing] B; experiment: Binding affinity to MAO-B in human brain Alzheimer disease slices at 4 MBq after 90 mins by autoradiography in presence of 10 uM MAO-A inhibitor pirlindole; conditions: 1.5 h
[12] = target: T2, Amine oxidase [flavin-containing] A (Homo sapiens, UniProt P21397); experiment: Binding affinity to MAO-A in human brain Alzheimer disease slices at 4 MBq after 90 mins by autoradiography; conditions: 1.5 h
T2 sequence (P21397 whole entry): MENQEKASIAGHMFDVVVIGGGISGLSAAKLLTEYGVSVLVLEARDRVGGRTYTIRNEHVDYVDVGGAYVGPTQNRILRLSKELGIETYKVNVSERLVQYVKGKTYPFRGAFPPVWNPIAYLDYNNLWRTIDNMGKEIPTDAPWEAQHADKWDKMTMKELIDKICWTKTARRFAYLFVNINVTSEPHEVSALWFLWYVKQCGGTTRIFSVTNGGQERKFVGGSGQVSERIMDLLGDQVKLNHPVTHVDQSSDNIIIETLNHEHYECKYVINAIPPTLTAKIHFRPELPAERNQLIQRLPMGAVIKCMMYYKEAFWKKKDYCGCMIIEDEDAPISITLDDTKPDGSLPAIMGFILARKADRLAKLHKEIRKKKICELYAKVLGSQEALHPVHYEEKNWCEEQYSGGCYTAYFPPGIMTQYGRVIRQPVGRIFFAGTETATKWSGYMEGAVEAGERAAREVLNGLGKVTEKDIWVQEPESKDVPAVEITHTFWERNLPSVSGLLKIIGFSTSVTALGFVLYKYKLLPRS

[13] = Fraction unbound in human plasma at 20 MBq after 10 mins by ultrafiltration; type: ADME, cell-free
Outline: (§3)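 Duplicate: 500 μL monkey or human plasma, or PBS pH 7.4 as control, mixed with 50 μL tracer formulation (~20 MBq in PBS), 10 min at room temperature; 200 μL ultrafiltered by centrifugation 15 min at 3000 rpm; total and filtrate well-counted; bound fraction corrected for membrane binding using PBS control.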

[14] = Fraction unbound in monkey plasma at 20 MBq after 10 mins by ultrafiltration; type: ADME, cell-free, Macaca mulatta; conditions: rhesus monkey; outline: as §3
[15] = Stability of the compound in PBS buffer assessed as half life at pH 7.4; type: physicochemical
[16] = target: T1, Amine oxidase [flavin-containing] B; experiment: Inhibition of human recombinant MAO-B expressed in insect cells assessed as inhibition of kynuramine oxidation after 30 mins by fluorescence assay; type: cell-based
[17] = target: T2, Amine oxidase [flavin-containing] A; experiment: Inhibition of human recombinant MAO-A expressed in insect cells assessed as inhibition of kynuramine oxidation after 30 mins by fluorescence assay
[18] = target: T1, Amine oxidase [flavin-containing] B; experiment: Binding affinity to MAO-B in human brain white matter at 4 MBq after 90 mins by autoradiography; type: tissue-based; conditions: 1.5 h; outline: as §1
[19] = target: T1, Amine oxidase [flavin-containing] B; experiment: Binding affinity to MAO-B in human brain cortical gray matter at 4 MBq after 90 mins by autoradiography; type: tissue-based; conditions: 1.5 h; outline: as §1
[20] = target: T1, Amine oxidase [flavin-containing] B; experiment: Binding affinity to MAO-B in human brain white matter at 4 MBq after 90 mins by autoradiography in presence of 10 uM MAO-B inhibitor L-deprenyl; type: tissue-based; conditions: 1.5 h; outline: as §1
[21] = target: T1, Amine oxidase [flavin-containing] B; experiment: Binding affinity to MAO-B in human brain white matter at 4 MBq after 90 mins by autoradiography in presence of 10 uM MAO-A inhibitor pirlindole; type: tissue-based; conditions: 1.5 h; outline: as §1
[22] = target: T1, Amine oxidase [flavin-containing] B; experiment: Binding affinity to MAO-B in human brain white matter at 4 MBq after 90 mins by autoradiography in presence of 10 uM MAO-B inhibitor rasagiline; type: tissue-based; conditions: 1.5 h; outline: as §1

SMILES: C#CCN(C)[C@H](C)[C@@H]([18F])c1ccccc1
- Activity [1]: Active
- Activity [2]: Not Active
- Activity [3]: Not Active
- Activity [4]: Active

SMILES: C#CCN(C)[C@H](C[18F])Cc1ccccc1
- Drug uptake [5]: 5.2 % ID/g
- Drug uptake [6]: 1.9 % ID/g
- Drug uptake [7]: 1.4 % ID/g
- Activity [8]: Active
- Activity [9]: Not Active
- Activity [10]: Not Active
- Activity [11]: Active
- Activity [12]: Not Active
- fraction unbound at 10 min, 20 MBq [13]: 0.168
- fraction unbound at 10 min, 20 MBq [14]: 0.241

SMILES: C#CCN(CCF)[C@H](C)Cc1ccccc1
- half-life [15]: 1.83 h
- IC50 [16]: > 2000 nM

SMILES: C#CCN(C)[C@H](CF)Cc1ccccc1
- half-life [15]: 1.83 h
- IC50 [17]: > 2000 nM
- IC50 [16]: 170 nM

SMILES: C#CCN(CC[18F])[C@H](C)Cc1ccccc1
- Activity [18]: Active
- Activity [19]: Not Active
- Activity [20]: Active
- Activity [21]: Active
- Activity [22]: Active

SMILES: C#CCN(C)[C@H](C)[C@H](F)c1ccccc1
- half-life [15]: 1.83 h
- IC50 [16]: > 2000 nM
